{"source": "ChEMBL document CHEMBL4251698", "about": "“Mitigating the Metabolic Liability of Carbonyl Reduction: Novel Calpain Inhibitors with P1' Extension” (ACS Med Chem Lett, 2018)", "key": {"[1]": {"molecular_target": "T1, Calpain-1 catalytic subunit (Homo sapiens, UniProt P07384)", "T1 sequence (P07384 whole entry)": "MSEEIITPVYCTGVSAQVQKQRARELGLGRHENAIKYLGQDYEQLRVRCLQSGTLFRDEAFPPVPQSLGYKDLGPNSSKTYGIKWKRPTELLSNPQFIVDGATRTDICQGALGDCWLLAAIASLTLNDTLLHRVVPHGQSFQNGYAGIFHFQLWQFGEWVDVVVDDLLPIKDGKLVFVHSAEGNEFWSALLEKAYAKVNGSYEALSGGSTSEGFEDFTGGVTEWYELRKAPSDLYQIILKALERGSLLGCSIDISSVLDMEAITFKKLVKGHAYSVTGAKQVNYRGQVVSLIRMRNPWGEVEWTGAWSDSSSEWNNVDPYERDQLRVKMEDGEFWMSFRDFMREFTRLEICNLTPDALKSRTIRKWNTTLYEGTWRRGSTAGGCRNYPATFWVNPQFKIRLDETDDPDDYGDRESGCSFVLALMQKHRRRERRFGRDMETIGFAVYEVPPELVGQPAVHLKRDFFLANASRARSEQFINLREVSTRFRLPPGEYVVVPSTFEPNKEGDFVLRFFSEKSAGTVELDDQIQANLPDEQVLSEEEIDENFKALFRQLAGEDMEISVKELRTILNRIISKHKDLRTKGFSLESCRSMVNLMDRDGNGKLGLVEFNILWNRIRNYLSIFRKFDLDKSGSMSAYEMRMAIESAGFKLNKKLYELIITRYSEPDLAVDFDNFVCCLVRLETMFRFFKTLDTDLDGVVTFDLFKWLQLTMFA", "assay": "Inhibition of human erythrocyte calpain 1 using Suc-Leu-Tyr-AMC as substrate by fluorescence assay"}, "[2]": {"assay": "Inhibition of calpain in rat hippocampal slices assessed as reduction in NMDA-induced intracellular spectrin cleavage", "format": "cell-based", "procedure,_shortened": "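Rat hippocampal slice cultures were challenged with NMDA. The read-out was prevention of intracellular spectrin cleavage, and IC50 values were derived.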"}, "[3]": {"assay": "Intrinsic clearance in cynomolgus monkey liver cytosol at 0.5 uM measured after 15 mins in presence of NADPH by spectrometric method", "format": "ADME, subcellular, Macaca fascicularis", "conditions": "read-out: CLH", "procedure,_shortened": "(§1)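 Test compound incubated with monkey or human liver cytosol and percent parent lost over time followed. Intrinsic clearance calculated from this depletion, in µL/min/mg; ranges adjusted to hepatic plasma flow of the species.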"}, "[4]": {"assay": "Clearance in rat hepatocytes", "format": "ADME, cell-based, Hepatocyte"}, "[5]": {"assay": "Intrinsic clearance in human liver cytosol at 0.5 uM measured after 15 mins in presence of NADPH by spectrometric method", "format": "ADME, subcellular", "conditions": "read-out: CLH", "procedure,_shortened": "as §1"}, "[6]": {"assay": "Clearance in human hepatocytes", "format": "ADME, cell-based, Hepatocyte"}}, "data": [{"smiles": "CONC(=O)C(=O)C(Cc1ccccc1)NC(=O)c1cccnc1-n1ccc(-c2ccccc2)n1", "note": "(stereo not given)", "values": [{"measurement": "Ki", "setting": "[1]", "result": 120, "unit": "nM"}, {"measurement": "IC50", "setting": "[2]", "result": 2150, "unit": "nM"}]}, {"smiles": "O=C(NOC1CCC1)C(=O)C(Cc1ccccc1)NC(=O)c1cccnc1-n1ccc(-c2ccccc2)n1", "note": "(stereo not given)", "values": [{"measurement": "Ki", "setting": "[1]", "result": 150, "unit": "nM"}]}, {"smiles": "CN(C)CCONC(=O)C(=O)C(Cc1ccccc1)NC(=O)c1cccnc1-n1ccc(-c2ccccc2)n1", "note": "(stereo not given)", "values": [{"measurement": "Ki", "setting": "[1]", "result": 1060, "unit": "nM"}]}, {"smiles": "O=C(NOC1CCCC1)C(=O)C(Cc1ccccc1)NC(=O)c1cccnc1-n1ccc(-c2ccccc2)n1", "note": "(stereo not given)", "values": [{"measurement": "Ki", "setting": "[1]", "result": 120, "unit": "nM"}]}, {"smiles": "CC(C)ONC(=O)C(=O)C(Cc1ccccc1)NC(=O)c1cccnc1-n1ccc(-c2ccccc2)n1", "note": "(stereo not given)", "values": [{"measurement": "Ki", "setting": "[1]", "result": 220, "unit": "nM"}]}, {"smiles": "O=C(NCc1nc2ccccc2o1)C(=O)C(Cc1ccccc1)NC(=O)c1cccnc1-n1ccc(-c2ccccc2)n1", "note": "(stereo not given)", "values": [{"measurement": "Ki", "setting": "[1]", "result": 210, "unit": "nM"}]}, {"smiles": "CCONC(=O)C(=O)C(Cc1ccccc1)NC(=O)c1cccnc1-n1ccc(-c2ccccc2)n1", "note": "(stereo not given)", "values": [{"measurement": "Ki", "setting": "[1]", "result": 110, "unit": "nM"}, {"measurement": "microsomal CLint at […], 0.5 µM", "setting": "[3]", "result": "< 1", "unit": "µL/min/mg"}, {"measurement": "CLH", "setting": "[4]", "result": 32, "unit": "µL/min/mg"}, {"measurement": "microsomal CLint at […], 0.5 µM", "setting": "[5]", "result": "< 1", "unit": "µL/min/mg"}, {"measurement": "CLH", "setting": "[6]", "result": 10, "unit": "µL/min/mg"}]}, {"smiles": "CCNC(=O)C(=O)C(Cc1ccccc1)NC(=O)c1cccnc1-n1ccc(-c2ccccc2)n1", "note": "(stereo not given)", "values": [{"measurement": "Ki", "setting": "[1]", "result": 690, "unit": "nM"}]}, {"smiles": "CNC(=O)C(=O)C(Cc1ccccc1)NC(=O)c1cccnc1-n1ccc(-c2ccccc2)n1", "note": "(stereo not given)", "values": [{"measurement": "Ki", "setting": "[1]", "result": 380, "unit": "nM"}]}, {"smiles": "O=C(NCCc1ccccc1)C(=O)C(Cc1ccccc1)NC(=O)c1cccnc1-n1ccc(-c2ccccc2)n1", "note": "(stereo not given)", "values": [{"measurement": "Ki", "setting": "[1]", "result": 330, "unit": "nM"}]}, {"smiles": "O=C(NC1CC1)C(=O)C(Cc1ccccc1)NC(=O)c1cccnc1-n1ccc(-c2ccccc2)n1", "note": "(stereo not given)", "values": [{"measurement": "Ki", "setting": "[1]", "result": 205, "unit": "nM"}, {"measurement": "IC50", "setting": "[2]", "result": 750, "unit": "nM"}]}, {"smiles": "N#CCNC(=O)C(=O)C(Cc1ccccc1)NC(=O)c1cccnc1-n1ccc(-c2ccccc2)n1", "note": "(stereo not given)", "values": [{"measurement": "Ki", "setting": "[1]", "result": 950, "unit": "nM"}]}, {"smiles": "C=CCONC(=O)C(=O)C(Cc1ccccc1)NC(=O)c1cccnc1-n1ccc(-c2ccccc2)n1", "note": "(stereo not given)", "values": [{"measurement": "Ki", "setting": "[1]", "result": 185, "unit": "nM"}]}, {"smiles": "O=C(NC1CCC1)C(=O)C(Cc1ccccc1)NC(=O)c1cccnc1-n1ccc(-c2ccccc2)n1", "note": "(stereo not given)", "values": [{"measurement": "Ki", "setting": "[1]", "result": 490, "unit": "nM"}]}, {"smiles": "CCCONC(=O)C(=O)C(Cc1ccccc1)NC(=O)c1cccnc1-n1ccc(-c2ccccc2)n1", "note": "(stereo not given)", "values": [{"measurement": "Ki", "setting": "[1]", "result": 75, "unit": "nM"}]}, {"smiles": "O=C(NCc1ccccc1)C(=O)C(Cc1ccccc1)NC(=O)c1cccnc1-n1ccc(-c2ccccc2)n1", "note": "(stereo not given)", "values": [{"measurement": "Ki", "setting": "[1]", "result": 110, "unit": "nM"}]}, {"smiles": "O=C(NCC1CC1)C(=O)C(Cc1ccccc1)NC(=O)c1cccnc1-n1ccc(-c2ccccc2)n1", "note": "(stereo not given)", "values": [{"measurement": "Ki", "setting": "[1]", "result": 550, "unit": "nM"}]}, {"smiles": "O=C(NOCC1CC1)C(=O)C(Cc1ccccc1)NC(=O)c1cccnc1-n1ccc(-c2ccccc2)n1", "note": "(stereo not given)", "values": [{"measurement": "Ki", "setting": "[1]", "result": 90, "unit": "nM"}]}, {"smiles": "O=C(NOCCN1CCOCC1)C(=O)C(Cc1ccccc1)NC(=O)c1cccnc1-n1ccc(-c2ccccc2)n1", "note": "(stereo not given)", "values": [{"measurement": "Ki", "setting": "[1]", "result": 265, "unit": "nM"}]}, {"smiles": "O=C(NC1CCCC1)C(=O)C(Cc1ccccc1)NC(=O)c1cccnc1-n1ccc(-c2ccccc2)n1", "note": "(stereo not given)", "values": [{"measurement": "Ki", "setting": "[1]", "result": 1350, "unit": "nM"}]}, {"smiles": "CCCNC(=O)C(=O)C(Cc1ccccc1)NC(=O)c1cccnc1-n1ccc(-c2ccccc2)n1", "note": "(stereo not given)", "values": [{"measurement": "Ki", "setting": "[1]", "result": 480, "unit": "nM"}]}, {"smiles": "CC(C)NC(=O)C(=O)C(Cc1ccccc1)NC(=O)c1cccnc1-n1ccc(-c2ccccc2)n1", "note": "(stereo not given)", "values": [{"measurement": "Ki", "setting": "[1]", "result": 2600, "unit": "nM"}]}, {"smiles": "C=CCNC(=O)C(=O)C(Cc1ccccc1)NC(=O)c1cccnc1-n1ccc(-c2ccccc2)n1", "note": "(stereo not given)", "values": [{"measurement": "Ki", "setting": "[1]", "result": 470, "unit": "nM"}]}, {"smiles": "CC1(NC(=O)C(=O)C(Cc2ccccc2)NC(=O)c2cccnc2-n2ccc(-c3ccccc3)n2)CC1", "note": "(stereo not given)", "values": [{"measurement": "Ki", "setting": "[1]", "result": "> 5000", "unit": "nM"}]}]}
